Reference: ChEMBL document CHEMBL1148785, “Second generation tetrahydroquinoline-based protein farnesyltransferase inhibitors as antimalarials” (J Med Chem, 2007)

What was measured:
Plasmodium falciparum [1] = assay: Antimalarial activity against Plasmodium falciparum 3D7; assay type: functional; conditions: Plasmodium falciparum, 3D7; read-out: ED50 (the source's name)
Method in brief: (§1)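 Asynchronous culture in type A+ erythrocytes at 0.5% parasitemia and 0.5% hematocrit, grown in RPMI-1640 with 20% heat-inactivated human A+ plasma. Compound was serially diluted from a top final 5 µM, with DMSO vehicle as 100% growth. Plates ran 48 h at 37 °C under 5% CO2/5% O2/90% N2, then [3H]-hypoxanthine (0.3 µCi) for 24 h. Filter-harvested counts were corrected for the uninfected-RBC background. ED50 by linear regression; duplicates averaged.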

Plasmodium falciparum [2] = assay: Inhibition of Plasmodium falciparum protein farnesyltransferase at 0.5 nM by scintillation proximity assay
Plasmodium falciparum [3] = assay: Inhibition of Plasmodium falciparum protein farnesyltransferase at 5 nM by scintillation proximity assay
Plasmodium falciparum [4] = assay: Antimalarial activity against Plasmodium falciparum K1; assay type: functional; conditions: Plasmodium falciparum, K1; read-out: ED50 (the source's name); method in brief: as §1
Plasmodium falciparum [5] = assay: Inhibition of Plasmodium falciparum protein farnesyltransferase at 50 nM by scintillation proximity assay

| Structure (SMILES) | EC50 (Plasmodium falciparum [1]) [nM] | inhibition (Plasmodium falciparum [2]) [%] | inhibition (Plasmodium falciparum [3]) [%] | EC50 (Plasmodium falciparum [4]) [nM] | inhibition (Plasmodium falciparum [5]) [%] |
| --- | --- | --- | --- | --- | --- |
| Cn1cnc(S(=O)(=O)N(Cc2ccccc2C(F)(F)F)C2Cc3cc(C#N)ccc3N(Cc3cncn3C)C2)c1 (stereo not given) | 71 | 36 | 93 | 75 | 99 |
| COc1ccc(S(=O)(=O)N(Cc2ccc(S(C)(=O)=O)cc2)C2Cc3cc(C#N)ccc3N(Cc3cncn3C)C2)cc1 (stereo not given) | 185 | 17 | 83 | 340 | 97 |
| Cn1cncc1CN1CC(N(CCCCNC(=O)OC(C)(C)C)S(=O)(=O)c2ccccn2)Cc2cc(C#N)ccc21 (stereo not given) | 250 | 24 | 80 | 375 | 97 |
| Cn1cnc(CN2CC(N(CC(=O)NC(C)(C)C)S(=O)(=O)c3cccs3)Cc3cc(-c4ccccc4)ccc32)c1 (stereo not given) | 3500 | 4 | 1 | > 5000 | 10 |
| Cn1cnc(S(=O)(=O)N(CCCCON2C(=O)c3ccccc3C2=O)C2Cc3cc(C#N)ccc3N(Cc3cncn3C)C2)c1 (stereo not given) | 140 | 57 | 96 | 100 | 99 |
| CC(=O)OCC(=O)N(Cc1ccccc1F)C1Cc2cc(C#N)ccc2N(Cc2cncn2C)C1 (stereo not given) | 690 | 0 | 0 | 750 | 33 |
| Cn1cncc1CN1CC(N(Cc2ccccc2F)S(=O)(=O)c2ccccn2)Cc2cc(C#N)ccc21 (stereo not given) | 230 | 19 | 82 | 1250 | 100 |
| Cc1noc(C)c1CN(C1Cc2cc(C#N)ccc2N(Cc2cncn2C)C1)S(=O)(=O)c1ccccn1 (stereo not given) | 144 | 17 | 93 | 965 | 96 |
| Cn1cnc(S(=O)(=O)N(CC(=O)NC(C)(C)C)C2Cc3cc(C(=O)NC4CCCCC4)ccc3N(Cc3cncn3C)C2)c1 (stereo not given) | 2800 | 5 | 17 | 2300 | 66 |
| Cn1cncc1CN1CC(N(Cc2cccc(C(=O)O)n2)S(=O)(=O)c2ccccn2)Cc2cc(C#N)ccc21 (stereo not given) | 1000 | 24 | 81 | 800 | 97 |
| CCN(CC)C(=O)c1ccc2c(c1)CC(N(CC(=O)NC(C)(C)C)S(=O)(=O)c1cn(C)cn1)CN2Cc1cncn1C (stereo not given) | 2800 | 0 | 23 | 2600 | 73 |
| C/C=C/C=C\C=C\CN(C1Cc2cc(C#N)ccc2N(Cc2cncn2C)C1)S(=O)(=O)c1ccccn1 (stereo not given) | 700 | 32 | 87 | 700 | 98 |
| Cn1cncc1CN1CC(N(CCCCON2C(=O)c3ccccc3C2=O)S(=O)(=O)c2ccccn2)Cc2cc(C#N)ccc21 (stereo not given) | 2150 | 0 | 32 | 1420 | 84 |
| Cn1cnc(S(=O)(=O)N(CCCCN2C(=O)c3ccccc3C2=O)C2Cc3cc(C#N)ccc3N(Cc3cncn3C)C2)c1 (stereo not given) | 40 | 90 | 96 | 130 | 97 |
| Cn1cnc(S(=O)(=O)N(Cc2ccc3cccnc3c2)C2Cc3cc(C#N)ccc3N(Cc3cncn3C)C2)c1 (stereo not given) | 210 | 37 | 91 | 600 | 99 |
| Cn1cncc1CN1CC(N(CCC2(C)OCC(C)(C)CO2)S(=O)(=O)c2ccccn2)Cc2cc(C#N)ccc21 (stereo not given) | 440 | 18 | 66 | 240 | 95 |
| Cn1cncc1CN1CC(N(Cc2ccc(F)cc2)S(=O)(=O)c2ccccn2)Cc2cc(C#N)ccc21 (stereo not given) | 430 | 11 | 50 | 2500 | 91 |
| Cn1cncc1CN1CC(N(CCn2ccnc2)S(=O)(=O)c2ccccn2)Cc2cc(C#N)ccc21 (stereo not given) | 12 | 67 | 91 | 16 | 95 |
| Cn1cnc(CN2CC(N(Cc3ccccc3)S(=O)(=O)c3cn(C)cn3)Cc3cc(-c4ccccc4)ccc32)c1 (stereo not given) | 450 | 9 | 90 | 380 | 99 |
| Cn1cncc1CN1CC(N(CCn2cccn2)S(=O)(=O)c2ccccn2)Cc2cc(C#N)ccc21 (stereo not given) | 13 | 68 | 96 | 20 | 99 |
| Cc1oncc1S(=O)(=O)N(CC(=O)NC(C)(C)C)C1Cc2cc(C#N)ccc2N(Cc2cncn2C)C1 (stereo not given) | > 5000 | 0 | 0 | > 5000 | 3 |
| Cn1cncc1CN1CC(N(CCN)S(=O)(=O)c2ccccn2)Cc2cc(C#N)ccc21 (stereo not given) | 2700 | 6 | 11 | > 5000 | 65 |

Continued, values first:

| EC50 (Plasmodium falciparum [1]) [nM] | inhibition (Plasmodium falciparum [2]) [%] | inhibition (Plasmodium falciparum [3]) [%] | EC50 (Plasmodium falciparum [4]) [nM] | inhibition (Plasmodium falciparum [5]) [%] | Structure (SMILES) |
| --- | --- | --- | --- | --- | --- |
| 21 | 26 | 86 | 8.5 | 100 | Cn1cnc(S(=O)(=O)N(CCc2cccs2)C2Cc3cc(C#N)ccc3N(Cc3cncn3C)C2)c1 (stereo not given) |
| 65 | 91 | 47 | 75 | 91 | Cn1cncc1CN1CC(N(CC2CCN(C(=O)OCC(F)(F)F)CC2)S(=O)(=O)c2ccccn2)Cc2cc(C#N)ccc21 (stereo not given) |
| 80 | 92 | 51 | 93 | 92 | Cn1cncc1CN1CC(N(CC2CCN(C(=O)c3ccco3)CC2)S(=O)(=O)c2ccccn2)Cc2cc(C#N)ccc21 (stereo not given) |
| 3 | 72 | 99 | 1.6 | 99 | COC(=O)N1CCC(CN(C2Cc3cc(C#N)ccc3N(Cc3cncn3C)C2)S(=O)(=O)c2cncn2C)CC1 (stereo not given) |
| 6.2 | 86 | 100 | 4.2 | 100 | Cn1cnc(S(=O)(=O)N(CCc2ccsc2)C2Cc3cc(C#N)ccc3N(Cc3cncn3C)C2)c1 (stereo not given) |
| 42 | 39 | 98 | 45 | 100 | COC(=O)N1CCC(CN(C2Cc3cc(C#N)ccc3N(Cc3cncn3C)C2)S(=O)(=O)c2cnn(C)c2)CC1 (stereo not given) |
| 2700 | 0 | 5 | > 5000 | 66 | COC(=O)N1CCC(CN(C2Cc3cc(C#N)ccc3N(Cc3cncn3C)C2)S(C)(=O)=O)CC1 (stereo not given) |
| 10 | 24 | 90 | 5.5 | 98 | CC(C)COC(=O)N1CCC(CN(C2Cc3cc(C#N)ccc3N(Cc3cncn3C)C2)S(=O)(=O)c2cn(C)cn2)CC1 (stereo not given) |
| 19 | 61 | 96 | 17 | 100 | COC(=O)NCCCN(C1Cc2cc(C#N)ccc2N(Cc2cncn2C)C1)S(=O)(=O)c1cn(C)cn1 (stereo not given) |
| 4000 | 14 | 7 | 2600 | 46 | CC(C)NC(=O)c1ccc2c(c1)CC(N(CC(=O)NC(C)(C)C)S(=O)(=O)c1cn(C)cn1)CN2Cc1cncn1C (stereo not given) |
| 460 | 28 | 90 | 75 | 99 | Cn1cnc(S(=O)(=O)N(CCNC(=O)OC(C)(C)C)C2Cc3cc(C#N)ccc3N(Cc3cncn3C)C2)c1 (stereo not given) |
| 70 | 87 | 35 | 81 | 99 | Cn1cncc1CN1CC(N(CC2CCN(C(=O)c3cccs3)CC2)S(=O)(=O)c2ccccn2)Cc2cc(C#N)ccc21 (stereo not given) |
| 20 | 66 | 99 | < 20 | 99 | Cn1cnc(S(=O)(=O)N(Cc2ccc3c(c2)OCCS3(=O)=O)C2Cc3cc(C#N)ccc3N(Cc3cncn3C)C2)c1 (stereo not given) |
| 170 | 14 | 79 | 190 | 98 | COC(=O)N1CCC(CN(C2Cc3cc(C#N)ccc3N(Cc3cncn3C)C2)S(=O)(=O)c2ccc(OC)cc2)CC1 (stereo not given) |
| 55 | 18 | 66 | 75 | 95 | COC(=O)N1CCC(CN(C2Cc3cc(C#N)ccc3N(Cc3cncn3C)C2)S(=O)(=O)c2sccc2C)CC1 (stereo not given) |
| 50 | 90 | 36 | 50 | 97 | CC(C)OC(=O)N1CCC(CN(C2Cc3cc(C#N)ccc3N(Cc3cncn3C)C2)S(=O)(=O)c2ccccn2)CC1 (stereo not given) |
| 9 | 82 | 96 | 10 | 97 | Cn1cnc(S(=O)(=O)N(CCc2ccccc2)C2Cc3cc(C#N)ccc3N(Cc3cncn3C)C2)c1 (stereo not given) |
| 70 | 17 | 89 | 210 | 99 | Cn1cnc(S(=O)(=O)N(Cc2cccnc2)C2Cc3cc(C#N)ccc3N(Cc3cncn3C)C2)c1 (stereo not given) |
| 140 | 20 | 84 | 160 | 98 | COC(=O)N1CCC(CN(C2Cc3cc(C#N)ccc3N(Cc3cncn3C)C2)S(=O)(=O)c2cccc3nsnc23)CC1 (stereo not given) |
